Measurements as given in ChEMBL document CHEMBL3804775, “Development of a Potent, Specific CDK8 Kinase Inhibitor Which Phenocopies CDK8/19 Knockout Cells” (ACS Med Chem Lett, 2016).
≈ marks a conversion by molar mass, not a printed value. Calls of active or inactive are those of the source. The rule behind the calls is not given here.

Experiments:
[1] = Antiproliferative activity against human HCT116 cells after 72 hrs by Celltiter-Glo reagent based assay in presence of 10% fetal bovine serum; format: functional, cell-based; conditions: HCT-116, 72 h
[2] = target: CDK8/Cyclin C (Homo sapiens, UniProt P49336); assay: Inhibition of full length human recombinant His-tagged CDK8/Cyclin C expressed in baculovirus expression system by fluorescence polarization assay
CDK8/Cyclin C, sequence (P49336 whole entry): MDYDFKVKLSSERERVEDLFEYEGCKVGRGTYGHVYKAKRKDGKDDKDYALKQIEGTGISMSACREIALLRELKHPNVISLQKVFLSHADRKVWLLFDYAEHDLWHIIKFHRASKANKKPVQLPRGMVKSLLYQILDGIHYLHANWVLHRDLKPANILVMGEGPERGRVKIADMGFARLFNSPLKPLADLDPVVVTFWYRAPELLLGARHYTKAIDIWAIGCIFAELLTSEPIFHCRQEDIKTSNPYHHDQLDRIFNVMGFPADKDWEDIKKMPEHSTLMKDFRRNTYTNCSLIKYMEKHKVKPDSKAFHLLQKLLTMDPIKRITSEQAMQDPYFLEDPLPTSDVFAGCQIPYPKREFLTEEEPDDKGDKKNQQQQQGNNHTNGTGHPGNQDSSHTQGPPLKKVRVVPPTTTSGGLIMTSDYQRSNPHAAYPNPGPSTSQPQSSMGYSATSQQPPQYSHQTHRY
CDK8/Cyclin C, sequence (P24863 whole entry, further chain): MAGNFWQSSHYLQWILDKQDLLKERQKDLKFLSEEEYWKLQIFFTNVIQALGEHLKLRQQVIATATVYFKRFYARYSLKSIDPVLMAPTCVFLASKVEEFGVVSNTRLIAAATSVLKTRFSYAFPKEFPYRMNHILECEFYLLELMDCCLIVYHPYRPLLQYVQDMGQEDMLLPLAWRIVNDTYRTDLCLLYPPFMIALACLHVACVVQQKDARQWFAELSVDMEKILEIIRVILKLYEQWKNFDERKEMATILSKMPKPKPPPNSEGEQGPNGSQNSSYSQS

[3] = Permeability from apical to basolateral side in MDCK cells; format: ADME, cell-based, Canis lupus familiaris; conditions: dog, read-out: permeability
[4] = Antiproliferative activity against human HCT116 cells after 72 hrs by Celltiter-Glo reagent based assay in presence of 0.625% fetal bovine serum; format: functional, cell-based; conditions: HCT-116, 72 h
[5] = Ratio of EC50 for antiproliferative activity against human HCT116 cells after 72 hrs by Celltiter-Glo reagent based assay to IC50 for inhibition of full length human recombinant His-tagged CDK8/Cyclin C expressed in baculovirus expression system by fluorescence polarization assay; set-up: species or system HCT-116
[6] = target: CDK9/cyclin T1 (Homo sapiens, UniProt P50750); assay: Inhibition of full length human recombinant His-tagged CDK9/Cyclin T expressed in baculovirus expression system using Cdk7/9tide as substrate by adapta assay
CDK9/cyclin T1, sequence (O60563 whole entry): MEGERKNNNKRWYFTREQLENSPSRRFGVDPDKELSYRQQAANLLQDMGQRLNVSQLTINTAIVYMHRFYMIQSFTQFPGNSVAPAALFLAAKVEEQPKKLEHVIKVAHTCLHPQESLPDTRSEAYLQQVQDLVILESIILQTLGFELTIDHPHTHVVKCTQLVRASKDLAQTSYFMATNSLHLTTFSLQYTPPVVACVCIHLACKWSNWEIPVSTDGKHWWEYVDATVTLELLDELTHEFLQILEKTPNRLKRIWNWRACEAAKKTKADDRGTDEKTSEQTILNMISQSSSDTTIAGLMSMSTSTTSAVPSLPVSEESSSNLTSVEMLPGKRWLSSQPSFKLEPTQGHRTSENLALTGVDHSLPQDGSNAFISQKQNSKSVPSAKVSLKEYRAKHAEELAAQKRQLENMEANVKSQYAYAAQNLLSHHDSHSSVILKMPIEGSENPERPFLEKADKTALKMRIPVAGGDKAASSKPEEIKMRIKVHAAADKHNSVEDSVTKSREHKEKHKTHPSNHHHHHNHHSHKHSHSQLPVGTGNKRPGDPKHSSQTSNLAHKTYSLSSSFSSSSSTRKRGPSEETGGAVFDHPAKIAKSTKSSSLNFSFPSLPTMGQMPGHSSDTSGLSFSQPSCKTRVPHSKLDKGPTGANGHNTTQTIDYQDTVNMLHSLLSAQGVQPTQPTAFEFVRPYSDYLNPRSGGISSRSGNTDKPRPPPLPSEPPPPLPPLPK
CDK9/cyclin T1, sequence (P50750 whole entry): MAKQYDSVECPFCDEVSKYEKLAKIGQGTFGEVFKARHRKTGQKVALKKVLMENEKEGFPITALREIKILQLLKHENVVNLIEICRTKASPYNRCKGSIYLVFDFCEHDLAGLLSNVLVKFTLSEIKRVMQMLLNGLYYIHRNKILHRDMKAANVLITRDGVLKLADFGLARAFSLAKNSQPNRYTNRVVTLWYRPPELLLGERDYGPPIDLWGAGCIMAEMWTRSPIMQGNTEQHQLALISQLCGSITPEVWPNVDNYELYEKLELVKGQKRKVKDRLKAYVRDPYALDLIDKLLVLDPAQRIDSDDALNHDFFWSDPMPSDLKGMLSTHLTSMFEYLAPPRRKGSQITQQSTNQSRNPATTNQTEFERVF

[7] = system: HCT-116; assay: Antiproliferative activity against CDK8 knockout human HCT116 cells after 72 hrs by Celltiter-Glo reagent based assay; format: functional, cell-based
Procedure, shortened: (§1)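 HCT-116 CDK8 knockout and CDK8/CDK19 double knockout clones, derived from wild-type HCT-116, were incubated alongside the parent line with varying concentrations of compound. Cell viability was read at 72 h to give growth-inhibition curves.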

[8] = Kinetic solubility in DMSO/phosphate buffered saline at pH 7.4 at 200 uM after 24 hrs by UHPLC based chemiluminescent nitrogen detection method; format: physicochemical; conditions: read-out: Kinetic_solubility
[9] = Plasma protein binding in mouse; format: ADME, cell-free; conditions: read-out: PPB (converted)
[10] = system: HCT-116; assay: Antiproliferative activity against CDK8/CDK19 double knockout human HCT116 cells after 72 hrs by Celltiter-Glo reagent based assay; format: functional, cell-based; procedure, shortened: as §1
[11] = Plasma protein binding in rat; format: ADME, cell-free; conditions: read-out: PPB (converted)
[12] = Plasma protein binding in human; format: ADME, cell-free; conditions: read-out: PPB (converted)
[13] = target: T1, Homeodomain-interacting protein kinase 4 (Homo sapiens) (UniProt Q8NE63); assay: Inhibition of full length human recombinant N-terminal GST-tagged HIPK4 expressed in baculovirus expression system using Ser/Thr peptide 18 substrate at 0.1 uM by Z-Lyte assay relative to control
T1 sequence (whole entry): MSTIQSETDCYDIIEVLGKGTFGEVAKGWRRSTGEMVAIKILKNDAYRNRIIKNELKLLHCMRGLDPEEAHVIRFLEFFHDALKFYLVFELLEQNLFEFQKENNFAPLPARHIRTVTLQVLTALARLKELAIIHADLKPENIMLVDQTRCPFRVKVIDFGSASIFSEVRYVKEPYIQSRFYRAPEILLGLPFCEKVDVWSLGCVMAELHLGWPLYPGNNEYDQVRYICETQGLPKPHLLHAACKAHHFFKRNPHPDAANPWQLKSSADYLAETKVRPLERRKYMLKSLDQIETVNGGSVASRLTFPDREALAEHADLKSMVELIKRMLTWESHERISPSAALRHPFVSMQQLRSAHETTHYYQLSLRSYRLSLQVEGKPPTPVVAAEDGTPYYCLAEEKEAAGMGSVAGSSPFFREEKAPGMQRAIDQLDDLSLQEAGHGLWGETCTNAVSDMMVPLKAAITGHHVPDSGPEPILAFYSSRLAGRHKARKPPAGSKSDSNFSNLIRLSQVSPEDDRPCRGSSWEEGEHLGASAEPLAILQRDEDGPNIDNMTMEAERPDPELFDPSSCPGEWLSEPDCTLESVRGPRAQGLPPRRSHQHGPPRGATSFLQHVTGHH
Procedure, shortened: (§2)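 Single-concentration screen at 0.1 μM within a 52-kinase selectivity panel, with percent inhibition reported for each kinase.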

[14] = target: PAS domain-containing serine/threonine-protein kinase (Homo sapiens) (UniProt Q96RG2); assay: Inhibition of human recombinant GST-tagged PASK (879 to 1323 residues) expressed in baculovirus expression system at 0.1 uM relative to control
PAS domain-containing serine/threonine-protein kinase (Homo sapiens), sequence (Q96RG2 whole entry, the tested form may be a part): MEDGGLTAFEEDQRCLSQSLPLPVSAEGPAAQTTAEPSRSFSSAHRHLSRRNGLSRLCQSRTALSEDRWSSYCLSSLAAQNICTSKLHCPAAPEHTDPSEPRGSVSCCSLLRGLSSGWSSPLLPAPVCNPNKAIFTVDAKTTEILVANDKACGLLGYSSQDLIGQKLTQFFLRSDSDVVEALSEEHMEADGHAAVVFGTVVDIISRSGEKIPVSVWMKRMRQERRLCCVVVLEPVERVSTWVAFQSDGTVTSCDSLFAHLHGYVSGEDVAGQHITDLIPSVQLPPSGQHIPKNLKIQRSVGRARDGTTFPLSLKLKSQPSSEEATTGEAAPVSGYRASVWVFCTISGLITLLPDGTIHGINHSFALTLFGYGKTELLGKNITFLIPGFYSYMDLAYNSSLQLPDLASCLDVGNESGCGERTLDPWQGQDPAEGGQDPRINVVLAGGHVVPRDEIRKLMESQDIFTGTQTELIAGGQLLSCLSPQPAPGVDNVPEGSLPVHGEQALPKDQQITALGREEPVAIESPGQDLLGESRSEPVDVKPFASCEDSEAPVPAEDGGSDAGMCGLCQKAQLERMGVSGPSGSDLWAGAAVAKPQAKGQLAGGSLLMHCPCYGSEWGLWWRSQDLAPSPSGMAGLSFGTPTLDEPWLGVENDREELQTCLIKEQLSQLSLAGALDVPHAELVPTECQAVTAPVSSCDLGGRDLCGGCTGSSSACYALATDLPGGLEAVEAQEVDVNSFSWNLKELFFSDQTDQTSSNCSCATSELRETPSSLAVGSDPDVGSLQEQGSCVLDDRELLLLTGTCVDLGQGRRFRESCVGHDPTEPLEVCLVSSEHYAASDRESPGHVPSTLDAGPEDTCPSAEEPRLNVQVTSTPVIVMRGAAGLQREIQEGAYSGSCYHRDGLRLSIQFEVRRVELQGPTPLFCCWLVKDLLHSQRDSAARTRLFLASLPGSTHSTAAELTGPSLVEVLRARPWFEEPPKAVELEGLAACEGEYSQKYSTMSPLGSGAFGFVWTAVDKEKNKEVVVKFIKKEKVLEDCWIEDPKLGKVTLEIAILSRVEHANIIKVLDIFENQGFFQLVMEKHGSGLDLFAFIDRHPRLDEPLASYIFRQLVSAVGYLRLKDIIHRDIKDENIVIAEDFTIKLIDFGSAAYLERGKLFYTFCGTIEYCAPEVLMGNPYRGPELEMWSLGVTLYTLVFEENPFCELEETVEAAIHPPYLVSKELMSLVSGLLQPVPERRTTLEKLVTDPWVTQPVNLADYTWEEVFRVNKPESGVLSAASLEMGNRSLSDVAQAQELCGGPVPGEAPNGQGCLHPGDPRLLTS
Procedure, shortened: (§3)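 Single-point kinase selectivity screen at 0.1 μM compound across a panel of 52 kinases, recorded as percent inhibition for each kinase.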

[15] = target: CDK9/cyclin T1 (Homo sapiens) (UniProt O60563+P50750); assay: Inhibition of full length human recombinant His-tagged CDK9/Cyclin T expressed in baculovirus expression system using Cdk7/9tide as substrate at 0.1 uM by adapta assay relative to control; procedure, shortened: as §3
[16] = target: Serine/threonine-protein kinase Nek4 (Homo sapiens) (UniProt P51957); assay: Inhibition of full length human recombinant GST-tagged NEK4 expressed in baculovirus expression system using Ser/Thr peptide 17 substrate at 0.1 uM by Z-Lyte assay relative to control; procedure, shortened: as §3
Serine/threonine-protein kinase Nek4 (Homo sapiens), sequence (P51957 whole entry, looked up): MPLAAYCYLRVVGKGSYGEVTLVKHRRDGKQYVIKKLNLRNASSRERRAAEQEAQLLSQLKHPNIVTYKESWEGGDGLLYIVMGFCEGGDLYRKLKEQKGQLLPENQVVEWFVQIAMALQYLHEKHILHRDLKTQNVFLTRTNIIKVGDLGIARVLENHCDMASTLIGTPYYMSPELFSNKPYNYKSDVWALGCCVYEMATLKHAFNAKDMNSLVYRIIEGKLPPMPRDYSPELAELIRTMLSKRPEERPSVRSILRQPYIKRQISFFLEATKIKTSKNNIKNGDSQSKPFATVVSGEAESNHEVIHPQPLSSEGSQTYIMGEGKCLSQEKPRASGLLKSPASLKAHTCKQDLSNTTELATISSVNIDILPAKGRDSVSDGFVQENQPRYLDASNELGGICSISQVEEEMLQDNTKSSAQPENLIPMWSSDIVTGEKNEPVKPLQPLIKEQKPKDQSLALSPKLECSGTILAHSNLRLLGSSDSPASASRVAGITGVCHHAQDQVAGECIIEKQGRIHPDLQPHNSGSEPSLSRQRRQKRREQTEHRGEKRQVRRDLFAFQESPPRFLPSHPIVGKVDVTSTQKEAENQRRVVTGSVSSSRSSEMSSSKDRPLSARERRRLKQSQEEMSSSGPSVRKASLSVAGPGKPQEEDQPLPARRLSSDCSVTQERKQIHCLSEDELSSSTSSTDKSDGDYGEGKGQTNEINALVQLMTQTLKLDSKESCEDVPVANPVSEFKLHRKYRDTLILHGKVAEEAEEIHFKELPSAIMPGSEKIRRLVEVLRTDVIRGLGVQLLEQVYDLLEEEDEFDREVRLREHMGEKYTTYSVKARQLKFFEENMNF

[17] = target: Glycogen synthase kinase-3 alpha (Homo sapiens) (UniProt P49840); assay: Inhibition of recombinant GSK3alpha (unknown origin) at 0.1 uM relative to control; procedure, shortened: as §2
Glycogen synthase kinase-3 alpha (Homo sapiens), sequence (P49840 2-483 limits assumed): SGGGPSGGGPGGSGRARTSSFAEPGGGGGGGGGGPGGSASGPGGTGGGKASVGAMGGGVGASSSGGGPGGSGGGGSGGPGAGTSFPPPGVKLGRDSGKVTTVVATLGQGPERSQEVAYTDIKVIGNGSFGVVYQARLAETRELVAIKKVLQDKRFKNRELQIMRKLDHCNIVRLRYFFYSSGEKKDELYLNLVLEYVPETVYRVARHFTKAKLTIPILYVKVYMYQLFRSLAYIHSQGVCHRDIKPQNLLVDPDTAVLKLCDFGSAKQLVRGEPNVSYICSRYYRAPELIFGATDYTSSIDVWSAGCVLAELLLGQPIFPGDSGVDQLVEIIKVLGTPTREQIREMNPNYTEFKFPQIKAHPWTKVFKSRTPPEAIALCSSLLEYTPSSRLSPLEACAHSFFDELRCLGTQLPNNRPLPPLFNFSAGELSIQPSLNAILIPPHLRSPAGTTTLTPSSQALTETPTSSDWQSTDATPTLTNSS

| IC50 [2] | Papp A→B [3] | solubility kinetic at 24 h, 200 µM [8] | fraction unbound [9] | fraction unbound [11] | fraction unbound [12] | Compound | other results |
| --- | --- | --- | --- | --- | --- | --- | --- |
| 1 nM | 2.5 ×10⁻⁶ cm/s | – | – | – | – | N#Cc1ccc(Oc2cncc3sc(-c4nnn[nH]4)cc23)cc1 | EC50 [1]: > 10000 nM; EC50 [4]: > 10000 nM |
| 1.5 nM | – | 5.5 µM (≈ 1.76 µg/mL) | 0.041 | 0.023 | 0.0187 | NC(=O)c1cc2c(Oc3ccc(Cl)cc3)cnc(N)c2s1 | EC50 [1]: 6700 nM; Ratio [5]: 1000; IC50 [6]: 1100 nM; Activity [7]: Active; EC50 [4]: 5400 nM; Activity [10]: Active |
| 29 nM | – | 18 µM (≈ 5.89 µg/mL) | 0.204 | 0.152 | 0.09 | CC(=O)Nc1ccc(Oc2cncc3sc(C(N)=O)cc23)cc1 | – |
| 16 nM | – | < 1 µM | – | – | – | NC(=O)c1cc2c(Oc3ccc(Cl)cc3)cnc(F)c2s1 | – |
| 4.4 nM | 0.7 ×10⁻⁶ cm/s | – | – | – | – | NC(=O)c1ccc(Oc2cncc3sc(-c4nnn[nH]4)cc23)cc1 | – |
| 6.2 nM | – | 6.3 µM (≈ 1.92 µg/mL) | – | – | – | NC(=O)c1cc2c(Oc3ccc(Cl)cc3)cncc2s1 | IC50 [6]: 2200 nM |
| 1.1 nM | 11 ×10⁻⁶ cm/s | – | – | – | – | Clc1ccc(Oc2cncc3sc(-c4nnn[nH]4)cc23)cc1 | EC50 [1]: > 10000 nM; EC50 [4]: > 10000 nM |
| 5.1 nM | – | 8 µM (≈ 2.36 µg/mL) | 0.109 | 0.127 | 0.153 | N#Cc1ccc(Oc2cncc3sc(C(N)=O)cc23)cc1 | – |
| 75 nM | – | – | – | – | – | CN(C)C(=O)c1cc2c(Oc3ccc(Cl)cc3)cncc2s1 | – |
| 1.1 nM | 24 ×10⁻⁶ cm/s | – | – | – | – | FC(F)(F)Oc1ccc(Oc2cncc3sc(-c4nnn[nH]4)cc23)cc1 | EC50 [1]: > 10000 nM; EC50 [4]: > 10000 nM |
| 6 nM | – | < 1 µM | 0.039 | 0.041 | 0.028 | Cc1ccc(Oc2cncc3sc(C(N)=O)cc23)cc1 | – |
| 25 nM | – | 10 µM (≈ 3 µg/mL) | 0.098 | 0.06 | 0.064 | COc1ccc(Oc2cncc3sc(C(N)=O)cc23)cc1 | – |
| 5.5 nM | 9.1 ×10⁻⁶ cm/s | – | – | – | – | Fc1ccc(Oc2cncc3sc(-c4nnn[nH]4)cc23)cc1 | – |
| 100 nM | – | – | – | – | – | CC(C)NC(=O)c1cc2c(Oc3ccc(Cl)cc3)cncc2s1 | – |
| 32 nM | – | – | 0.003 | 0.002 | 0.003 | CC(=O)c1cc2c(Oc3ccc(Cl)cc3)cncc2s1 | – |
| 2 nM | 0.8 ×10⁻⁶ cm/s | – | – | – | – | CC(=O)Nc1ccc(Oc2cncc3sc(-c4nnn[nH]4)cc23)cc1 | – |
| 59 nM | – | – | – | – | – | O=C(c1cc2c(Oc3ccc(Cl)cc3)cncc2s1)C1CC1 | – |

| IC50 [2] | Papp A→B [3] | solubility kinetic at 24 h, 200 µM [8] | fraction unbound [9] | fraction unbound [11] | fraction unbound [12] | Compound | other results |
| --- | --- | --- | --- | --- | --- | --- | --- |
| 24 nM | – | – | 0.009 | 0.007 | 0.008 | O=C(NC1CC1)c1cc2c(Oc3ccc(Cl)cc3)cncc2s1 | – |
| 62 nM | – | – | – | – | – | COC(=O)c1cc2c(Oc3ccc(Cl)cc3)cncc2s1 | – |
| 12 nM | – | < 1 µM | 0.028 | 0.032 | 0.021 | NC(=O)c1cc2c(Oc3ccc(OC(F)(F)F)cc3)cncc2s1 | EC50 [1]: > 10000 nM; EC50 [4]: > 10000 nM |
| 8.2 nM | – | – | 0.023 | 0.01 | 0.015 | CNC(=O)c1cc2c(Oc3ccc(Cl)cc3)cncc2s1 | – |
| 1.6 nM | 12 ×10⁻⁶ cm/s | – | – | – | – | Cc1ccc(Oc2cncc3sc(-c4nn[nH]n4)cc23)cc1 | EC50 [1]: > 10000 nM; EC50 [4]: > 10000 nM |
| 21 nM | – | 7 µM (≈ 2.19 µg/mL) | 0.217 | 0.232 | 0.227 | NC(=O)c1ccc(Oc2cncc3sc(C(N)=O)cc23)cc1 | – |
| 29 nM | – | – | < 0.001 | < 0.001 | < 0.001 | CCC(=O)c1cc2c(Oc3ccc(Cl)cc3)cncc2s1 | – |
| – | – | – | – | – | – | CN1CC[C@H](c2c(O)cc(O)c3c(=O)cc(-c4ccccc4Cl)oc23)[C@H](O)C1 [ALVOCIDIB] | EC50 [1]: 34 nM |
| 16 nM | – | – | – | – | – | CCNC(=O)c1cc2c(Oc3ccc(Cl)cc3)cncc2s1 | – |
| 5.3 nM | – | – | 0.002 | 0.001 | 0.002 | CNC(=O)c1cc2c(Oc3ccc(I)cc3)cncc2s1 | – |
| 8.3 nM | 4.1 ×10⁻⁶ cm/s | – | – | – | – | c1ccc(Oc2cncc3sc(-c4nn[nH]n4)cc23)cc1 | – |
| 8 nM | – | 10 µM (≈ 3.19 µg/mL) | 0.012 | 0.008 | 0.007 | Cc1ncc(Oc2ccc(Cl)cc2)c2cc(C(N)=O)sc12 | EC50 [1]: > 10000 nM; Ratio [5]: 1000; EC50 [4]: 8700 nM |
| 2.8 nM | – | – | 0.003 | 0.003 | 0.002 | O=C(O)c1cc2c(Oc3ccc(Cl)cc3)cncc2s1 | EC50 [1]: > 10000 nM; EC50 [4]: > 10000 nM |
| 11 nM | – | < 1 µM | – | – | – | NC(=O)c1cc2c(Oc3ccc(Cl)cc3)cnc(Cl)c2s1 | – |
| 0.7 nM | 24 ×10⁻⁶ cm/s | – | – | – | – | Ic1ccc(Oc2cncc3sc(-c4nn[nH]n4)cc23)cc1 | inhibition [13]: > 80%; inhibition [14]: > 50%; inhibition [15]: > 30%; inhibition [16]: > 30%; inhibition [17]: > 80% |
| 3 nM | 1.9 ×10⁻⁶ cm/s | – | – | – | – | NC(=O)c1ccc(-c2ccc(Oc3cncc4sc(-c5nn[nH]n5)cc34)cc2)cc1 | inhibition [13]: > 80%; inhibition [14]: > 80%; inhibition [15]: > 50%; inhibition [16]: > 80%; inhibition [17]: > 80% |
